Measured values reported in ChEMBL document CHEMBL4033788, “Novel Ligustrazine-Based Analogs of Piperlongumine Potently Suppress Proliferation and Metastasis of Colorectal Cancer Cells in Vitro and in Vivo” (J Med Chem, 2018).
Active and inactive are the calls of the source. The calls are words filed in the database; no cut-off is given here.

Tests used:
[1] = Stability of compound in intestinal fluid at pH 6.8 at 1 uM after 4 hrs by LC-MS/MS analysis
[2] = Stability of compound in stimulated gastric fluid at 1 uM after 4 hrs by LC-MS/MS analysis
[3] = Acute toxicity in ICR mouse assessed as survival rate at 50 mg/kg, ip administered for 14 days relative to control; assay type: organism-based; details: in vivo
HCT-116 = experiment: Inhibition of TGF-beta1-induced decrease in expression levels of E-cadherin protein in human HCT116 cells after 48 hrs by Western blot analysis; assay type: functional, cell-based
How it was run: (§1)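 HCT-116 cells treated with or without TGF-β1 (10 ng/mL) for 48 h, with or without test agent. Lysates (20 μg/lane) run on 7.5% SDS-PAGE and transferred to PVDF. Probed for p-Akt (Ser473), Akt, p-GSK-3β (S9), GSK-3β, E-cadherin, MMP-9 and β-actin, detected by ECL. Densitometry relative to β-actin or total protein. Three independent experiments.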

[4] = target: RAC-alpha serine/threonine-protein kinase (Homo sapiens) (UniProt P31749); experiment: Inhibition of TGF-beta1-induced AKT phosphorylation in human HCT116 cells at 50 nM after 48 hrs by Western blot analysis; assay type: cell-based; how it was run: as §1
Chain of RAC-alpha serine/threonine-protein kinase (Homo sapiens) (P31749 whole entry): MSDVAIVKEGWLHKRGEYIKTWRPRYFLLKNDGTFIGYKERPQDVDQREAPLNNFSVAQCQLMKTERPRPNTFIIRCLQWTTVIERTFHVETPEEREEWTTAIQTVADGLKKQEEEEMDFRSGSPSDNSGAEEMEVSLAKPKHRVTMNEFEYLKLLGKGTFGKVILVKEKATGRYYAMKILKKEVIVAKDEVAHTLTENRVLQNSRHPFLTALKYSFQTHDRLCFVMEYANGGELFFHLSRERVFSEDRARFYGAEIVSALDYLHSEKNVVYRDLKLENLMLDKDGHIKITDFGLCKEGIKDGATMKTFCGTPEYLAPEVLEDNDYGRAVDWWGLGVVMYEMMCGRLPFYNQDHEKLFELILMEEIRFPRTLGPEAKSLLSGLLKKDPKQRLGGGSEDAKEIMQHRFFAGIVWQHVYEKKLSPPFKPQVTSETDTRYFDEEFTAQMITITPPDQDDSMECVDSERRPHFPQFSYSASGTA

Row | SMILES | Stability [1] | Stability [2] | survival at 336 h [3] [%] | inhibition (HCT-116) | inhibition [4]
1 | Cc1nc(C)c(/C=C/C(=O)N2CCC=C(Cl)C2=O)nc1C | Stable | Stable | 100 | Dose-dependent effect | –
2 | COc1cc(/C=C/C(=O)N2CCC=CC2=O)cc(OC)c1OC [PIPLARTINE] | – | – | – | – | Active
